# Source: PubChem
# OX1R antag-1 = antagonists of human orexin 1 receptor; inhibition, % at 5 µM; CHO/OX1R cells, Fluo-8 calcium fluorescence, orexin A; AID 434989; O43613; hit rate 0.43% among 330,000;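 active = inhibition above its plate's threshold, mean inhibition of all tested compounds on the plate plus 3 SD, cut at about 37% in these data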;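 also: 0% = orexin A challenge wells and 100% = SB-334867-A antagonist wells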
# GPR7 antagonist = antagonists of human GPR7 (neuropeptides B/W receptor 1); P48145; GPR7-expressing cells, fluorescence antagonist assay; inhibition, % at 4.4 µM; hit rate 1.1% among 290,000; in the data active = inhibition above about 16%, passing the limit was not always enough;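 also: cells stimulated with the agonist NPW; 0% = agonist with vehicle and 100% = vehicle without agonist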
# Target sequence (P48145 whole entry, looked up): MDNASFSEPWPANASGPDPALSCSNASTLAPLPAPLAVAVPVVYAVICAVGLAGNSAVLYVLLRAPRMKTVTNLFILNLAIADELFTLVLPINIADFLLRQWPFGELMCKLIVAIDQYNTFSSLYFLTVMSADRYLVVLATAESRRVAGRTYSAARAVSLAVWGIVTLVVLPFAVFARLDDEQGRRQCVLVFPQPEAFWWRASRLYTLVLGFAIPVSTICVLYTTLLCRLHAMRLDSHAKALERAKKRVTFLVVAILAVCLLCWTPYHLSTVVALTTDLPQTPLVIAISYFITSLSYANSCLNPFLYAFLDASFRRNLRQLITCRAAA
# EP2 modulator = modulates human prostaglandin E2 receptor EP2 signaling. EP2-expressing cells, cAMP HTRF FRET, PGE2 co-stimulation. induction, % at 25 µM. hit rate 0.83% among 260,000;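 active = compounds whose cAMP rise, as percent of the full-agonist control response, exceeds 60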;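 also: rat C6 glioma line stably carrying human EP2 under a CMV promoter; the protocol text gives 20 µM as final concentration; 100% = response of wells given 1 µM PGE2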
# EP2 antag = EP2 receptor (human) inhibition | hit rate 0.52% among 260,000 | inhibition, % at 25 µM | C6 glioma cells expressing human EP2, cAMP TR-FRET; cells stimulated with saturating PGE2;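 active = percent inhibition above 40 after rounding to a whole number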;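 also: rat C6 glioma host cells with rolipram phosphodiesterase inhibitor present; the protocol text gives 20 µM as final concentration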
# OX1R antag-2 = antagonists of human orexin 1 receptor (OX1R) | O43613 | inhibition, % at 6.6 µM | OX1R-expressing cells, FRET antagonist read-out | hit rate 1.8% among 330,000; in the data active = inhibition mostly above about 38%, no sharp cut-off; inactive = mostly below about 40%;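 also: 0% = agonist challenge alone and 100% = reference antagonist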
# CHO parental Ca = counter-screen for OX1R antagonists: effect in parental CHO cells | parental CHO-K1, ATP-induced calcium, Fluo-8 fluorescence | inhibition, % at 5.6 µM | hit rate 0.63% among 330,000;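 active = inhibition above that plate's mean sample inhibition plus 3 SD, cut at about 26% in these data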;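 also: 0% = ATP-challenged DMSO wells and 100% = DMSO wells without ATP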
#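 Assay system: parental CHO cells; Read-out basis: percent inhibition of ATP-evoked calcium rise, normalized to controls; Benchmarks: ATP and no-ATP DMSO wells; Compound dosing: single nominal dose of 5.6 µM per compound; Signal: Fluo-8 calcium dye fluorescence; Also added: ATP as calcium-mobilizing challenge; Repeats: singlicate.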
# Starred values were filed as active, the others as inactive; · = not tested or not shown. A selection: hits, their analogues and other compounds. The true share with any hit is near 3.7%.
SMILES,OX1R antag-1,GPR7 antagonist,EP2 modulator,EP2 antag,OX1R antag-2,CHO parental Ca
COc1ccc(C(=O)c2sc(Nc3ccccc3)c(C(=O)Nc3ccc(OC)c(OC)c3)c2N)cc1,-3,8,-20,17,18,-6
CCOC(=O)Cn1nnc(-c2ccccc2)n1,4,-8,18,7,6,-3
CCOc1ccc2[nH]c(=O)c(C(c3nnnn3Cc3ccc(OC)cc3)N3CCCC3)cc2c1 (centres undefined),·,·,-15,8,·,·
CCN(CC)c1ccc(NC(=O)c2cc3c(OC)cccc3[nH]2)cc1,-6,-30,·,·,40*,-25
CN1CCc2ccccc2[C@H]1Cc1ccccc1NC(=O)c1sc2ccccc2c1Cl,·,·,45,42*,·,·
Cc1cc(NC(=O)CCCOc2ccc(Cl)cc2Cl)no1,-17,-4,3,20,12,27
CN1/C(=C/c2cc[n+](C)c3ccccc23)C=Cc2ccccc21,·,-24,-31,9,·,·
O=C(Nc1ccc(Oc2cccnc2)nc1)c1ccc(C(F)(F)F)cc1,-4,20*,-3,13,4,-4
O=C1CN(/N=C/c2ccc([N+](=O)[O-])o2)C(=O)N1,1,-15,21,12,84*,0
O=[N+]([O-])c1cc(Br)c(O)c(/C=N/Nc2nnnn2-c2cccc3ccccc23)c1,-10,8,-37,9,45*,-18
O=[N+]([O-])c1ccc2c(c1)S(=O)c1ccccc1-2 (centres undefined),-6,-15,10,4,75*,-28
COc1ccc(NC2=C(c3ccc(OC)cc3)C(=O)c3ccccc32)cc1,-16,-7,-15,7,23,-11
CCCC[n+]1ccn(C2=C([O-])c3ccccc3C(=O)/C2=N\S(=O)(=O)c2ccc(Cl)cc2)c1,-32,-3,-36,13,47*,-28
Cc1nnc(SCC(=O)NNC(=O)c2ccco2)[nH]c1=O,·,·,25,11,·,·
Nc1nnc(SCC(=O)NNC(=O)c2ccc([N+](=O)[O-])cc2)s1,1,·,·,·,36*,-2
Cc1ccc(S(=O)(=O)N2CCCC2C(=O)NC2CCCCC2)cc1 (centres undefined),17,-6,17,4,57*,-5
COc1ccc(CNC(=O)CCSCc2ccc(C)cc2)cc1,3,-8,-5,6,12,-9
Oc1ccc(NC(=S)N=Nc2c(O)[nH]c3ccc(Br)cc23)cc1,·,-4,-117,46*,·,·
O=[N+]([O-])c1ccc(S(=O)(=O)N2CCN(Cc3c[nH]c4ccccc34)CC2)cc1,-26,7,-21,7,49*,-5
O=C(CCCN1C(=O)c2cccc3cccc(c23)C1=O)OCCNC(=O)c1cccnc1,·,·,-17,7,·,·
CCCCCCCCCCCCCCCC[n+]1cccc(C(=O)N(CC)CC)c1,42,9,-3,7,26,57*
CC1(c2ccccc2)CC(C)(C)N(C(=O)CSc2nnc(N)s2)c2ccccc21 (centres undefined),-30,-8,49,5,14,-18
O=C1CC(=O)N(CCNc2ncc(C(F)(F)F)cc2Cl)C(=O)N1,-1,2,5,8,7,-5
Cc1cc(C)c2c(C(C)(C)C)nn(-c3ccccc3)c2n1,-17,-15,·,·,4,-9
CC(=O)N(C1=C(N)C(=O)c2ccccc2C1=O)C(C)C,-6,-6,-10,2,48*,-3
SMILES,OX1R antag-1,GPR7 antagonist,EP2 modulator,EP2 antag,OX1R antag-2,CHO parental Ca
O=C1c2cccc3cccc(c23)C(=O)N1c1nncs1,-25,-5,14,12,75*,-12
NC(=O)c1ccc(SCC(=O)OCC(=O)NC2CCCCCCC2)c([N+](=O)[O-])c1,-17,·,·,·,30*,-17
COc1ccc(-n2nnnc2SCC(=O)Nc2cc(OC)c([N+](=O)[O-])cc2C)cc1,-15,-11,-3,7,40,-7
Oc1ccc(Cl)cc1Cc1cc(Cl)ccc1O,4,35*,-16,11,46*,26
Cc1cccc(C)c1NC(=O)CNC(=O)CCCN1C(=O)c2cccc3cccc(c23)C1=O,-34,·,·,·,18,-26
N#CC1=C(N)NC(SCC(=O)c2ccc(Cl)cc2)=C(C#N)C12CCCC2,53*,3,-31,14,21,26
